According to paper PMC4785611 (British Journal of Haematology, 2016):
Entries after “also recorded” stand apart in the source; their conditions may differ.

How the values were obtained:
[1] = tested on: Japanese patients with relapsed and/or refractory multiple myeloma; experiment: Phase 1/2 study ONO-7057-01: adverse events; type: in vivo, human
In short: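 Safety set was all patients given ≥1 IV dose (10 min; Days 1, 2, 8, 9, 15, 16 of 28-day cycles). Pre-medication was 4 mg oral or IV dexamethasone, with hydration in Cycle 1. Cycle 1 also had prophylactic antibiotics, plus acyclovir if herpes history. Patients with Grade ≥3 or painful Grade 2 PN or prior ILD were excluded. AEs were graded by NCI-CTCAE v4.0 through Cycle 6, with later cycles included.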

[2] = tested on: Japanese patients with relapsed and/or refractory multiple myeloma; experiment: Phase 1 dose escalation: dose-limiting toxicity in Cycle 1; type: in vivo, human; details: for Dose-limiting toxicity (DLT): Cycle 1
In short: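 Test compound was given IV over 10 min on Days 1, 2, 8, 9, 15 and 16 of 28-day cycles. The 20/27 arm received 20 mg/m2 on Days 1–2 of Cycle 1 and 27 mg/m2 from Day 8. Three or six patients per cohort: 1/3 DLT added three patients. At 2/3 or 3/6, the prior level became the recommended dose. No G-CSF was allowed during Cycle 1 evaluation.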

[3] = tested on: patients with multiple myeloma; details: of 526 patients; ref Siegel et al, 2013; cited from earlier work

## CC(C)C[C@H](NC(=O)[C@H](CCc1ccccc1)NC(=O)CN1CCOCC1)C(=O)N[C@@H](Cc1ccccc1)C(=O)N[C@@H](CC(C)C)C(=O)[C@@]1(C)CO1 [carfilzomib]
[1]; Patient No. 1, 20 mg/m^2, baseline PN Grade 1, worst PN Grade before the study 3
  Peripheral neuropathy under study treatment, preferred terminology (Grade): Peripheral neuropathy (2)
[1]; Total, N = 50
  Interstitial lung disease (ILD): No ILD was observed
[1]; during administration period or within 30 days after final administration
  AEs leading to death: No AEs led to death
[1]; five patients without PN history
  New PN in patients who had never experienced PN before enrolment: no new cases of PN occurred and did not develop PN and none
[1]; of 35 patients with PN at baseline
  Patients with PN at baseline in whom carfilzomib exacerbated PN: three
[1]; of the 24 patients whose treatment was interrupted
  Patients believed to have infections leading to treatment interruption (pneumonia, fever): three
[1]; of the 24 patients whose treatment was interrupted, seven events
  Patients with treatment interrupted because of neutropenia: five
[2]; 15 mg/m^2 cohort, four patients (one not evaluable)
  Dose-limiting toxicity (DLT): no DLT was observed
[2]; 20/27 mg/m^2 cohort, seven patients (one not evaluable)
  Dose-limiting toxicity (DLT): no DLT was observed
[2]; doses 15, 20 and 20/27 mg/m^2
  Maximum tolerated dose (MTD): did not reach the maximum tolerated dose; also recorded: did not reach the MTD
[3]
  PN Grade ≥3, patients, integrated analysis: seven
